Experiments:
Yellow fever virus = test: Antiviral activity against Yellow fever virus 17D infected in BHK21 cells assessed as inhibition of virus-induced cytopathogenicity after 3 to 4 days by MTT assay; assay type: functional, cell-based; settings: BHK-21
[1] = tested on: Vesicular stomatitis Indiana virus; test: Antiviral activity against Vesicular stomatitis virus indiana ATCC VR-1540 infected in african green monkey Vero-76 cells assessed as reduction in viral plaque after 2 days by crystal violet staining; assay type: functional, organism-based; settings: ATCC VR-1540, Vero 76, 48 h
[2] = tested on: Mammalian orthoreovirus 1; test: Antiviral activity against Reovirus 1 3651 ATCC VR-214 infected in BHK21 cells assessed as inhibition of virus-induced cytopathogenicity after 3 to 4 days by MTT assay; assay type: functional, organism-based; settings: Mammalian orthoreovirus 1, 3651 ATCC VR-214, BHK-21
In short: (§1)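 BHK (5×10^4/well) or MDBK (3×10^4/well) cells grown to confluent monolayers overnight, infected at m.o.i. 0.01 in maintenance MEM-Earl with 0.5% inactivated FBS. Serially diluted compounds added after 1 h. Viability read by MTT after 3–4 days at 37 °C. Values are expressed as % of untreated controls, and EC50 is derived by linear regression. Duplicate samples.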

Coxsackievirus B5 = test: Antiviral activity against Coxsackie virus type B5 Ohio-1 ATCC VR-29 infected in african green monkey Vero-76 cells assessed as reduction in viral plaque after 3 days by crystal violet staining; assay type: functional, organism-based; settings: Enterovirus B, Ohio-1 ATCC VR-29, Vero 76, 72 h
In short: (§2)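 Vero-76 monolayers (2×10^5 cells/well) infected for 2 h at 50–100 PFU/well. Unadsorbed virus removed. D-MEM with 1% inactivated FBS, 0.75% methylcellulose and serial compound dilutions added. Incubation at 37 °C for 3 days (CVB-5, HSV-1) or 5 days (RSV). Fixed and stained with 50% ethanol/0.8% crystal violet, then plaques counted. EC50 by linear regression versus untreated controls.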

[3] = Cytotoxicity against BHK21 cells by MTT assay; assay type: cell-based, Mesocricetus auratus; settings: hamster, BHK-21 cells
In short: (§3)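 Mock-infected MDBK (6×10^5 cells/mL, MEM-E with 10% horse serum) or BHK (1×10^6 cells/mL, MEM-E with 10% FBS) cells incubated with serial compound dilutions at 37 °C and 5% CO2. Viability measured by MTT after 48–96 h. CC50 by linear regression against untreated controls.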

Vaccinia virus = test: Antiviral activity against Vaccinia virus Elstree-Lister ATCC VR-1549 infected in african green monkey Vero-76 cells assessed as reduction in viral plaque after 3 days by crystal violet staining; assay type: functional, organism-based; settings: Orthopoxvirus vaccinia, Elstree-Lister ATCC VR-1549, Vero 76, 72 h
Poliovirus 1 = test: Antiviral activity against Polio virus type 1 strain sabin ATCC VR-1562 infected in african green monkey Vero-76 cells assessed as reduction in viral plaque after 2 days by crystal violet staining; assay type: functional, cell-based, Human poliovirus 1 strain Sabin; settings: Enterovirus C, ATCC VR-1562, Vero 76, 48 h
[4] = Cytotoxicity against african green monkey Vero 76 cells after 48 to 96 hrs by MTT assay; assay type: cell-based; settings: chlorocebus sabaeus
[5] = Cytotoxicity against human MT4 cells after 96 hrs by MTT assay; assay type: cell-based
In short: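 Exponentially growing MT-4 cells seeded at 1×10^5 cells/mL in RPMI-1640 with 10% FBS and incubated with serial compound dilutions at 37 °C and 5% CO2. Viability measured by MTT after 96 h. CC50 by linear regression against untreated controls.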

[6] = tested on: Human immunodeficiency virus 1; test: Antiviral activity against HIV1 3B infected in human MT4 cells assessed as inhibition of virus-induced cytopathogenicity after 4 days by MTT assay; assay type: functional, organism-based; settings: Human immunodeficiency virus 1, 3B, MT4, 96 h
In short: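 MT-4 cells (1×10^4/well) in RPMI with serial compound dilutions, infected with HIV-1 IIIB at 100 CCID50 (m.o.i. 0.01). Viability measured by MTT after 4 days at 37 °C. EC50 for 50% protection from cytopathogenicity obtained by linear regression against untreated controls.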

[7] = Antiviral activity against Human respiratory syncytial virus A2 ATCC VR-1540 infected in african green monkey Vero-76 cells assessed as reduction in viral plaque after 5 days by crystal violet staining; assay type: functional, cell-based; settings: ATCC VR-1540, Vero 76, 120 h; in short: as §2
[8] = Cytotoxicity against MDBK cells after 48 to 96 hrs by MTT assay; assay type: cell-based, Bos taurus; settings: cattle; in short: as §3
[9] = Antiviral activity against BVDV1 NADL ATCC VR-534 infected in MDBK cells assessed as inhibition of virus-induced cytopathogenicity after 3 to 4 days by MTT assay; assay type: functional, cell-based, Bovine viral diarrhea virus 1-NADL; settings: Bovine viral diarrhea virus isolates and strains, ATCC VR-534, MDBK; in short: as §1
Human alphaherpesvirus 1 = test: Antiviral activity against Herpes simplex virus type 1 KOS ATCC VR-1493 infected in african green monkey Vero-76 cells assessed as reduction in viral plaque after 3 days by crystal violet staining; assay type: functional, organism-based; settings: Human alphaherpesvirus 1, KOS ATCC VR1493, Vero 76, 72 h; in short: as §2

Row | Compound | EC50 (Yellow fever virus) [µM] | EC50 [1] [µM] | EC50 [2] [µM] | EC50 (Coxsackievirus B5) [µM] | CC50 [3] [µM] | EC50 (Vaccinia virus) [µM] | EC50 (Poliovirus 1) [µM] | CC50 [4] [µM] | CC50 at 96 h [5] [µM] | EC50 [6] [µM] | EC50 [7] [µM] | CC50 [8] [µM] | EC50 [9] [µM] | EC50 (Human alphaherpesvirus 1) [µM]
1 | CC(=O)c1ccc2c(c1)nc(-c1ccc(Cl)cc1)n2C1CCCCC1 | > 100 | > 100 | > 100 | > 100 | > 100 | > 100 | > 100 | > 100 | 58 | > 58 | > 100 | > 100 | 23 | > 100
2 | CC(=O)c1ccc2c(c1)nc(-c1ccoc1)n2C1CCCCC1 | > 77 | – | – | > 80 | 77 | > 80 | > 80 | 80 | 63 | > 63 | – | > 100 | > 100 | > 80
3 | C/C(=N\NC(N)=S)c1ccc2[nH]c(-c3ccc(Cl)cc3)nc2c1 | > 100 | > 100 | > 100 | > 100 | > 100 | > 100 | > 100 | > 100 | 2 | > 2 | – | > 100 | 0.85 | –
4 | COc1ccc(-c2nc3cc(/C(C)=N/O)ccc3[nH]2)c(OC)c1 | > 100 | > 100 | > 100 | 43 | > 100 | > 100 | > 100 | > 100 | ≥ 100 | > 100 | > 100 | > 100 | 17 | > 100
5 | C/C(=N\NC(N)=S)c1ccc2[nH]c(-c3ccccc3)nc2c1 | > 32 | > 100 | > 32 | > 100 | 32 | – | > 100 | > 100 | ≥ 100 | > 100 | > 100 | 32 | 3.8 | –
6 | COc1ccc(-c2nc3cc(C(C)O)ccc3[nH]2)c(OC)c1OC (stereo unspecified) | > 60 | – | > 100 | > 100 | 60 | > 100 | > 100 | ≥ 100 | 79 | > 79 | > 100 | 60 | > 60 | > 100
7 | COc1ccc(-c2nc3cc(/C(C)=N/NC(N)=O)ccc3n2C2CCCCC2)c(OC)c1 | > 19 | – | – | > 20 | 19 | > 20 | > 20 | 20 | 23 | > 23 | – | 36 | 22 | > 20
8 | COc1ccc(-c2nc3cc(/C(C)=N/NC(N)=S)ccc3[nH]2)cc1 | > 13 | > 100 | > 13 | > 100 | 13 | > 100 | > 100 | > 100 | 5 | > 5 | – | 13 | 1.85 | –
9 | C/C(=N\NC(N)=S)c1ccc2c(c1)nc(-c1ccccn1)n2C1CCCCC1 | > 24 | > 20 | – | > 20 | 24 | > 20 | > 20 | 20 | 23 | > 23 | – | 41 | 26 | > 20
10 | COc1ccc(-c2nc3cc(/C(C)=N/O)ccc3[nH]2)c(OC)c1OC | > 100 | – | > 100 | > 100 | > 100 | > 100 | > 100 | > 100 | 51 | > 51 | – | > 100 | > 100 | > 100
11 | C/C(=N\NC(N)=S)c1ccc2c(c1)nc(-c1ccoc1)n2C1CCCCC1 | > 100 | > 25 | – | > 25 | > 100 | > 25 | > 25 | 25 | 21 | > 21 | – | > 100 | > 100 | > 25
12 | CC(=O)c1ccc2c(c1)nc(-c1ccccn1)n2C1CCCCC1 | > 100 | > 90 | – | > 90 | ≥ 100 | > 90 | > 90 | > 90 | 70 | > 70 | – | > 100 | > 100 | > 90
13 | COc1ccc(-c2nc3cc(C(C)=O)ccc3[nH]2)cc1 | > 40 | – | – | > 100 | 40 | > 100 | > 100 | > 100 | 24 | > 24 | – | 58 | > 58 | –
14 | C/C(=N\NC(N)=S)c1ccc2[nH]c(C3CCCCC3)nc2c1 | > 24 | > 100 | – | > 100 | 24 | > 100 | > 100 | > 100 | 48 | > 48 | > 100 | > 100 | 16 | –
15 | CC(=O)c1ccc2[nH]c(C3CCCCC3)nc2c1 | > 100 | > 100 | > 100 | 47 | > 100 | > 100 | > 100 | > 100 | > 100 | > 100 | – | > 100 | > 100 | > 100
16 | COc1ccc(-c2nc3cc(/C(C)=N/NC(N)=O)ccc3[nH]2)c(OC)c1 | > 100 | > 80 | > 100 | > 80 | ≥ 100 | 80 | > 80 | 80 | 21 | ≥ 21 | – | > 100 | 2.55 | –
17 | CC(=O)c1ccc2[nH]c(-c3ccoc3)nc2c1 | > 98 | > 100 | – | > 100 | 98 | > 100 | > 100 | > 100 | > 100 | > 100 | – | ≥ 100 | 22 | > 100
18 | C/C(=N\NC(N)=S)c1ccc2[nH]c(-c3ccc(C(F)(F)F)cc3)nc2c1 | > 5 | – | – | > 22 | 5 | – | > 22 | 22 | 2 | > 2 | – | 5 | > 1.8 | –
19 | COc1ccc(-c2nc3cc(/C(C)=N/NC(N)=S)ccc3n2C2CCCCC2)cc1 | – | > 40 | – | > 40 | – | > 40 | > 40 | 40 | 39 | > 39 | > 40 | 32 | 7 | > 40
20 | COc1ccc(-c2nc3cc(C(C)=O)ccc3[nH]2)c(OC)c1 | > 50 | – | – | > 100 | 50 | > 100 | > 100 | > 100 | 50 | > 50 | – | 73 | 21 | –
